Data taken from ChEMBL document CHEMBL2150851, “Selective nitrile inhibitors to modulate the proteolytic synergism of cathepsins S and F” (J Med Chem, 2012).
pKi: −log10 of the molar value.

Experiments:
Cathepsin S [1] = target: T1, Cathepsin S (Homo sapiens, UniProt P25774); assay: Inhibition of human cathepsin S using Z-Phe-Val-Arg-pNA as substrate after 10 mins by spectrophotometric analysis
Cathepsin K [2] = target: T2, Cathepsin K (Homo sapiens, UniProt P43235); assay: Inhibition of human cathepsin K using Z-Leu-Arg-AMC as substrate after 10 mins by fluorimetric analysis
T2 sequence (P43235 whole entry): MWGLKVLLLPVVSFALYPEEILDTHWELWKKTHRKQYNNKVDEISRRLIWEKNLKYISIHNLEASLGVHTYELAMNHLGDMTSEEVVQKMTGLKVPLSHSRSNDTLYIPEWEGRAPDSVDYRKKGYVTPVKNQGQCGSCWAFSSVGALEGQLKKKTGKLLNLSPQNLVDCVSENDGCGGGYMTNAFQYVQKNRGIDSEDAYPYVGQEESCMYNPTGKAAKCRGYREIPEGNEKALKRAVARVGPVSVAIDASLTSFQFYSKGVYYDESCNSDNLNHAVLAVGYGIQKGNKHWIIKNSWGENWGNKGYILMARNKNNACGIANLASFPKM

Cathepsin B [3] = target: T3, Cathepsin B (Homo sapiens, UniProt P07858); assay: Inhibition of human cathepsin B using Z-Arg-Arg-pNA as substrate after 10 mins by spectrophotometric analysis
Cathepsin F [4] = target: T4, Cathepsin F (Homo sapiens, UniProt Q9UBX1); assay: Inhibition of human recombinant cathepsin F using Z-Phe-Arg-AMC as substrate after 8 min by fluorimetric analysis
T4 sequence (Q9UBX1 whole entry): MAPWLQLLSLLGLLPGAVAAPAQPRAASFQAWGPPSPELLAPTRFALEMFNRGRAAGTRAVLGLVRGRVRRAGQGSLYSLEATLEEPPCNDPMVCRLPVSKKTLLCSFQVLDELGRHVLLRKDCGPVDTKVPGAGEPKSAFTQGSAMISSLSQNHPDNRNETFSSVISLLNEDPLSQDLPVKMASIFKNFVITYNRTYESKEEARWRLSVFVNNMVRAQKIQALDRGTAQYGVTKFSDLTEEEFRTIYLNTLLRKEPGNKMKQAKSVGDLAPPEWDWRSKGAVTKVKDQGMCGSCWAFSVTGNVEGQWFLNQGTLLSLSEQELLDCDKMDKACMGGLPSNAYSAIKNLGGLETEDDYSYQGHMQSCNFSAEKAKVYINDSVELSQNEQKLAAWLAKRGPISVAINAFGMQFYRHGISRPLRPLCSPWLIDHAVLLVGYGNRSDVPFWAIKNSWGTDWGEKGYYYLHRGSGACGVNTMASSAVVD

Procathepsin L [5] = target: T5, Procathepsin L (Homo sapiens, UniProt P07711); assay: Inhibition of human cathepsin L using Z-Phe-Arg-pNA as substrate after 10 mins by spectrophotometric analysis
Target sequence in this assay (P07711 whole entry): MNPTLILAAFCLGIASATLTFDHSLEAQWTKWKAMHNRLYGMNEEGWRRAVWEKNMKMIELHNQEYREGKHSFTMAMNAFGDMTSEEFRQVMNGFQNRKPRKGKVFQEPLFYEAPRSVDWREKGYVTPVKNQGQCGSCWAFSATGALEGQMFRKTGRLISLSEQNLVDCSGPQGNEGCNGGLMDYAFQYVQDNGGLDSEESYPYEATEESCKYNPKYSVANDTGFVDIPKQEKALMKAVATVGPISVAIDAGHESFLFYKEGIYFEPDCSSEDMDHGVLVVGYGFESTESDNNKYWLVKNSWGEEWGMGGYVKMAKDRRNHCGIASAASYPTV

Cathepsin F [6] = target: T4, Cathepsin F; assay: Inhibition of human recombinant cathepsin F using Z-Phe-Arg-AMC as substrate by fluorimetric analysis
Outline: (§1)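 Human enzyme activity was followed with a chromogenic or fluorogenic peptide substrate, in duplicate experiments at five or more inhibitor concentrations. Mean steady-state rates were plotted against inhibitor concentration and fitted by nonlinear regression to give IC50. IC50 was then corrected to zero substrate concentration to give Ki. Standard errors of the regression are reported.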

Procathepsin L [7] = target: T5, Procathepsin L; assay: Inhibition of human cathepsin L using Z-Phe-Arg-pNA as substrate by spectrophotometric analysis; details: TDE = time-dependent effect; outline: as §1
Target sequence in this assay (P07711 114-333 limits assumed): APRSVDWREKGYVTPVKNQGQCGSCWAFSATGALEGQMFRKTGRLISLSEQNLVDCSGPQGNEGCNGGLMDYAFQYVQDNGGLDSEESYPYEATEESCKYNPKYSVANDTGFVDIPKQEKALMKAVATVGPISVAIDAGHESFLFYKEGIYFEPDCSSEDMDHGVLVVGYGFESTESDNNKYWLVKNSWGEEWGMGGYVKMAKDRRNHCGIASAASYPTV

[8] = target: T6, Cathepsin K (Homo sapiens) (UniProt P43235); assay: Inhibition of human cathepsin K using Z-Leu-Arg-AMC as substrate by fluorimetric analysis; details: TDE = time-dependent effect; outline: as §1
T6 sequence (whole entry): T2 sequence (P43235 whole entry)

Cathepsin B [9] = target: T3, Cathepsin B; assay: Inhibition of human cathepsin B using Z-Arg-Arg-pNA as substrate by spectrophotometric analysis; details: TDE = time-dependent effect; outline: as §1
Procathepsin L [10] = target: T5, Procathepsin L; assay: Inhibition of human cathepsin L using Z-Phe-Arg-pNA as substrate after 80 mins by spectrophotometric analysis
Target sequence in this assay (P07711 whole entry): as the sequence (P07711 whole entry) above

Cathepsin S [11] = target: T1, Cathepsin S; assay: Inhibition of human cathepsin S using Z-Phe-Val-Arg-pNA as substrate after 80 mins by spectrophotometric analysis
Cathepsin K [12] = target: T2, Cathepsin K; assay: Inhibition of human cathepsin K using Z-Leu-Arg-AMC as substrate after 80 mins by fluorimetric analysis
Cathepsin B [13] = target: T3, Cathepsin B; assay: Inhibition of human cathepsin B using Z-Arg-Arg-pNA as substrate after 80 mins by spectrophotometric analysis

T1 sequence (P25774 whole entry): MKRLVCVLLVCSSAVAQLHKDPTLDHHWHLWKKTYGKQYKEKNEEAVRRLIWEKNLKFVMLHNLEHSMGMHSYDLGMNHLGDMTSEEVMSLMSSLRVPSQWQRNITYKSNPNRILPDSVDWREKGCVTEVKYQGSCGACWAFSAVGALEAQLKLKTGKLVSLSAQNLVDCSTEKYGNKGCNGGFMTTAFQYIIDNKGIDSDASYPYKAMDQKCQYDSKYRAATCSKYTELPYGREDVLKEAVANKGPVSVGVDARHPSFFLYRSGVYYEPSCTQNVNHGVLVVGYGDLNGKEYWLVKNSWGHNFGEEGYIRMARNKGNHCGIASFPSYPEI

Q: With CC(C)CS(=O)(=O)CC(NC(=O)c1ccc(-c2cccs2)s1)C(=O)NCC#N (racemic) as the compound, how does the pKi (Cathepsin S [1]) read?
A: 7.03

Q: And the pKi (Cathepsin K [2])?
A: 5.96

Q: And the pKi (Cathepsin B [3])?
A: 5.47

Q: What about the pKi (Cathepsin F [4]) of the same compound?
A: 5.49

Q: And the pKi (Procathepsin L [5])?
A: < 5.40

Q: Which results are given for CC(C)CS(=O)(=O)CC(NC(=O)c1cc(-c2ccccc2)cs1)C(=O)NCC#N (racemic)?
A: pKi (Cathepsin S [1]): 7.22; pKi (Cathepsin K [2]): < 5.40; pKi (Cathepsin B [3]): 5.19; pKi (Cathepsin F [4]): < 5.40; pKi (Procathepsin L [5]): < 5.40

Q: CC(C)CS(=O)(=O)CC(NC(=O)c1ccccc1)C(=O)NCC#N (racemic) was tested. Which pKi (Cathepsin S [1]) did it give?
A: 7.40

Q: What about the pKi (Cathepsin K [2]) of the same compound?
A: < 4.40

Q: And the pKi (Cathepsin B [3])?
A: 4.40

Q: And the pKi (Cathepsin F [4])?
A: < 4.40

Q: What about the pKi (Procathepsin L [5]) of the same compound?
A: < 4.40

Q: What does the source list for CC(C)CS(=O)(=O)CC(NC(=O)c1ccc(-c2cccs2)cc1)C(=O)NCC#N (racemic)?
A: pKi (Cathepsin S [1]): 6.70; pKi (Cathepsin K [2]): < 5.40; pKi (Cathepsin B [3]): 5.41; pKi (Cathepsin F [4]): < 5.40; pKi (Procathepsin L [5]): < 5.40

Q: How did the pKi (Cathepsin S [1]) turn out when CC(C)CS(=O)(=O)CC(NC(=O)c1cccs1)C(=O)NCC#N (racemic) was run?
A: 7.35

Q: What about the pKi (Cathepsin K [2]) of the same compound?
A: < 4.40

Q: And the pKi (Cathepsin B [3])?
A: 4.62

Q: And the pKi (Cathepsin F [4])?
A: < 4.40

Q: What about the pKi (Procathepsin L [5]) of the same compound?
A: < 4.40

Q: How did the pKi (Cathepsin S [1]) turn out when CC(C)CS(=O)(=O)C[C@H](NC(=O)c1ccccc1)C(=O)NCC#N was run?
A: 7.48

Q: And the pKi (Cathepsin K [2])?
A: < 4.40

Q: And the pKi (Cathepsin B [3])?
A: 4.62

Q: What about the pKi (Cathepsin F [4]) of the same compound?
A: < 4.40

Q: What about the pKi (Procathepsin L [5]) of the same compound?
A: 4.43

Q: Which results are given for CC(C)CS(=O)(=O)CC(NC(=O)c1ccc(-c2nnn[nH]2)s1)C(=O)NCC#N (racemic)?
A: pKi (Cathepsin S [1]): 7.12; pKi (Cathepsin K [2]): < 5.40; pKi (Cathepsin B [3]): 4.47; pKi (Cathepsin F [4]): < 5.40; pKi (Procathepsin L [5]): < 5.40

Q: With CC(C)CS(=O)(=O)CC(NC(=O)c1ccc(-c2ccccc2)s1)C(=O)NCC#N (racemic) as the compound, how does the pKi (Cathepsin S [1]) read?
A: 7.21

Q: And the pKi (Cathepsin K [2])?
A: < 5.40

Q: What about the pKi (Cathepsin B [3]) of the same compound?
A: 5.29

Q: And the pKi (Cathepsin F [4])?
A: < 5.40

Q: What about the pKi (Procathepsin L [5]) of the same compound?
A: < 5.40

Q: With CC(C)CS(=O)(=O)CC(NC(=O)c1cc2ccsc2s1)C(=O)NCC#N (racemic) as the compound, how does the pKi (Cathepsin S [1]) read?
A: 7.00

Q: And the pKi (Cathepsin K [2])?
A: < 5.40

Q: What about the pKi (Cathepsin B [3]) of the same compound?
A: 5.14

Q: And the pKi (Cathepsin F [4])?
A: < 5.40

Q: What about the pKi (Procathepsin L [5]) of the same compound?
A: < 5.40

Q: With CC(C)CS(=O)(=O)CC(NC(=O)c1cc2ccccc2s1)C(=O)NCC#N (racemic) as the compound, how does the pKi (Cathepsin S [1]) read?
A: 7.05

Q: And the pKi (Cathepsin K [2])?
A: < 5.40

Q: And the pKi (Cathepsin B [3])?
A: 5.17

Q: What about the pKi (Cathepsin F [4]) of the same compound?
A: < 5.40

Q: And the pKi (Procathepsin L [5])?
A: < 5.40

Q: With CC(C)CS(=O)(=O)CC(NC(=O)c1ccc(-c2ccsc2)s1)C(=O)NCC#N (racemic) as the compound, how does the pKi (Cathepsin S [1]) read?
A: 7.21

Q: What about the pKi (Cathepsin K [2]) of the same compound?
A: < 5.40

Q: What about the pKi (Cathepsin B [3]) of the same compound?
A: 5.27

Q: And the pKi (Cathepsin F [4])?
A: < 5.40

Q: And the pKi (Procathepsin L [5])?
A: < 5.40

Q: What does the source list for CC(C)CS(=O)(=O)C[C@H](NC(=O)c1ccccc1)C(=O)N(C)N(C)C#N?
A: pKi (Cathepsin F [6]): 7.68; inhibition (Procathepsin L [7]): tde; inhibition [8]: tde; inhibition (Cathepsin B [9]): tde; pKi (Procathepsin L [10]): 7.82; pKi (Cathepsin S [11]): 9.26; pKi (Cathepsin K [12]): 9.18; pKi (Cathepsin B [13]): 8.24
